Laboratory results: ChEMBL document CHEMBL4689842, “EUbOPEN Chemogenomics Library wave 1” (2021)
“And” between values parts separate entries of the source, which are not always exact repeats. Equal values may be shown once.

System: U2OS
Assay: Multiplex assay against U2OS
Assay type: toxicity, cell-based
Details: human
Method in brief: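 Values for tubulin, mitochondrial-mass and membrane-permeability phenotypes are per cents of cells with healthy nuclei. These cells were identified by CellPathfinder machine-learning gating of live cells that had been stained at seeding with Hoechst33342, BioTracker Green Microtubule Cytoskeleton Dye, MitoTracker Red and Annexin V Alexa Fluor 680 and imaged on a CQ1 microscope at 37°C and 5% CO2 after compound addition. The gating first set Hoechst high-intensity objects apart from normal cells, then split normal cells into healthy, pyknosed or fragmented nuclei, and pyknosed cells into mitotic or apoptotic.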

[1] = 12 h, 1 µM, compound concentration 1 uM, replicate 1
[2] = 12 h, 1 µM, compound concentration 1 uM, replicate 2
[3] = 12 h, 10 µM, compound concentration 10 uM, replicate 1
[4] = 12 h, 10 µM, compound concentration 10 uM, replicate 2
[5] = 24 h, 1 µM, compound concentration 1 uM, replicate 1
[6] = 24 h, 1 µM, compound concentration 1 uM, replicate 2
[7] = 24 h, 10 µM, compound concentration 10 uM, replicate 1
[8] = 24 h, 10 µM, compound concentration 10 uM, replicate 2

Structure (SMILES): CC(=O)O[C@H]1C(=O)[C@@]2(C)[C@H]([C@H](OC(=O)c3ccccc3)[C@]3(O)C[C@H](OC(=O)[C@H](O)[C@@H](NC(=O)c4ccccc4)c4ccccc4)C(C)=C1C3(C)C)[C@]1(OC(C)=O)CO[C@@H]1C[C@@H]2O [PACLITAXEL]
- Population Fragmented Nuclei (%) [1]: 6% and 4%
- Population Healthy Nuclei (%) [1]: 86% and 92%
- Population Hoechst High Intensity Objects (%) [1]: 3% and 2%
- Population Membrane Permeable-Phenotype (%) [1]: 15% and 11%
- Population Mitochondria Different-Phenotype (%) [1]: 21% and 22%
- Population Mitotic Cells (%) [1]: 33% and 80%
- Population Normal (%) [1]: 96% and 97%
- Population Pyknosed Nuclei (%) [1]: 7% and 3%
- Population Tubulin-Different-Phenotype (%) [1]: 32% and 25%
- Population Apoptotic (%) [2]: 6% and 8%
- Population Fragmented Nuclei (%) [2]: 7%
- Population Healthy Nuclei (%) [2]: 81% and 84%
- Population Hoechst High Intensity Objects (%) [2]: 10% and 11%
- Population Membrane Permeable-Phenotype (%) [2]: 14% and 7%
- Population Mitochondria Different-Phenotype (%) [2]: 24% and 30%
- Population Mitotic Cells (%) [2]: 93% and 91%
- Population Normal (%) [2]: 90% and 88%
- Population Pyknosed Nuclei (%) [2]: 10% and 8%
- Population Tubulin-Different-Phenotype (%) [2]: 33%
- Population Apoptotic (%) [3]: 30% and 77% and 26%
- Population Fragmented Nuclei (%) [3]: 3% and 5% and 4% and 2%
- Population Healthy Nuclei (%) [3]: 91% and 89%
- Population Hoechst High Intensity Objects (%) [3]: 3% [middle of 4 runs]
- Population Membrane Permeable-Phenotype (%) [3]: 11% and 7%
- Population Mitochondria Different-Phenotype (%) [3]: 19% and 25%
- Population Normal (%) [3]: 96% and 95% and 99% and 98%
- Population Pyknosed Nuclei (%) [3]: 5%
- Population Tubulin-Different-Phenotype (%) [3]: 41% and 30% and 39%
- Population Fragmented Nuclei (%) [4]: 10% and 6%
- Population Healthy Nuclei (%) [4]: 81% and 88% and 83% and 87%
- Population Hoechst High Intensity Objects (%) [4]: 12% and 9% and 11%
- Population Membrane Permeable-Phenotype (%) [4]: 12% and 9% and 8% and 6%
- Population Mitochondria Different-Phenotype (%) [4]: 28% and 20% and 33%
- Population Mitotic Cells (%) [4]: 77% [middle of 4 runs]
- Population Normal (%) [4]: 87% and 90% and 88%
- Population Pyknosed Nuclei (%) [4]: 8% and 6% and 2%
- Population Tubulin-Different-Phenotype (%) [4]: 28% and 26% and 31%
- Population Fragmented Nuclei (%) [5]: 4%
- Population Healthy Nuclei (%) [5]: 93% and 90%
- Population Hoechst High Intensity Objects (%) [5]: 1% and 3%
- Population Membrane Permeable-Phenotype (%) [5]: 10% and 3%
- Population Mitochondria Different-Phenotype (%) [5]: 19% and 15%
- Population Mitotic Cells (%) [5]: 40% and 83%
- Population Normal (%) [5]: 98% and 96%
- Population Pyknosed Nuclei (%) [5]: 2% and 5%
- Population Tubulin-Different-Phenotype (%) [5]: 35%
- Population Apoptotic (%) [6]: 38% and 33%
- Population Fragmented Nuclei (%) [6]: 5%
- Population Healthy Nuclei (%) [6]: 87% and 91%
- Population Hoechst High Intensity Objects (%) [6]: 6% and 7%
- Population Membrane Permeable-Phenotype (%) [6]: 12% and 9%
- Population Mitochondria Different-Phenotype (%) [6]: 23% and 26%
- Population Mitotic Cells (%) [6]: 61% and 66%
- Population Normal (%) [6]: 93% and 92%
- Population Pyknosed Nuclei (%) [6]: 6% and 4%
- Population Tubulin-Different-Phenotype (%) [6]: 37% and 33%
- Population Apoptotic (%) [7]: 37% and 21%
- Population Fragmented Nuclei (%) [7]: 3% and 2%
- Population Healthy Nuclei (%) [7]: 94% and 91% and 93%
- Population Hoechst High Intensity Objects (%) [7]: 2% and 1%
- Population Membrane Permeable-Phenotype (%) [7]: 6% and 4%
- Population Mitochondria Different-Phenotype (%) [7]: 26% and 17% and 29%
- Population Mitotic Cells (%) [7]: 62% and 78%
- Population Normal (%) [7]: 97% and 98%
- Population Pyknosed Nuclei (%) [7]: 2% and 4% and 5%
- Population Tubulin-Different-Phenotype (%) [7]: 50% and 38% and 34% and 37%
- Population Apoptotic (%) [8]: 50% [middle of 4 runs]
- Population Fragmented Nuclei (%) [8]: 10% and 5% and 7%
- Population Healthy Nuclei (%) [8]: 81% and 86% and 85%
- Population Hoechst High Intensity Objects (%) [8]: 5% and 3% and 4% and 9%
- Population Mitochondria Different-Phenotype (%) [8]: 32% [middle of 4 runs]
- Population Mitotic Cells (%) [8]: 45% and 66% and 50% and 64%
- Population Normal (%) [8]: 94% and 96% and 95% and 90%
- Population Pyknosed Nuclei (%) [8]: 8% and 3% and 6%
- Population Tubulin-Different-Phenotype (%) [8]: 31% and 26% and 27%

Structure (SMILES): CNC(=O)c1cc(Oc2ccc(NC(=O)Nc3cc(C(C)(C)C)nn3-c3ccc4ncccc4c3)c(F)c2)ccn1 [REBASTINIB]
- Population Apoptotic (%) [1]: 46%
- Population Fragmented Nuclei (%) [1]: 3%
- Population Healthy Nuclei (%) [1]: 88%
- Population Hoechst High Intensity Objects (%) [1]: 3%
- Population Membrane Permeable-Phenotype (%) [1]: 16%
- Population Mitochondria Different-Phenotype (%) [1]: 15%
- Population Mitotic Cells (%) [1]: 53%
- Population Normal (%) [1]: 96%
- Population Pyknosed Nuclei (%) [1]: 7%
- Population Tubulin-Different-Phenotype (%) [1]: 13%
- Total Cell Count [1]: 164
- Population Apoptotic (%) [2]: 0%
- Population Fragmented Nuclei (%) [2]: 10%
- Population Healthy Nuclei (%) [2]: 87%
- Population Hoechst High Intensity Objects (%) [2]: 7%
- Population Membrane Permeable-Phenotype (%) [2]: 17%
- Population Mitochondria Different-Phenotype (%) [2]: 31%
- Population Mitotic Cells (%) [2]: 100%
- Population Normal (%) [2]: 92%
- Population Pyknosed Nuclei (%) [2]: 1%
- Population Tubulin-Different-Phenotype (%) [2]: 35%
- Total Cell Count [2]: 113
- Population Apoptotic (%) [3]: 50%
- Population Fragmented Nuclei (%) [3]: 16%
- Population Healthy Nuclei (%) [3]: 63%
- Population Hoechst High Intensity Objects (%) [3]: 6%
- Population Membrane Permeable-Phenotype (%) [3]: 30%
- Population Mitochondria Different-Phenotype (%) [3]: 54%
- Population Mitotic Cells (%) [3]: 50%
- Population Normal (%) [3]: 93%
- Population Pyknosed Nuclei (%) [3]: 20%
- Population Tubulin-Different-Phenotype (%) [3]: 96%
- Total Cell Count [3]: 196
- Population Apoptotic (%) [4]: 46%
- Population Fragmented Nuclei (%) [4]: 8%
- Population Healthy Nuclei (%) [4]: 72%
- Population Hoechst High Intensity Objects (%) [4]: 11%
- Population Membrane Permeable-Phenotype (%) [4]: 18%
- Population Mitochondria Different-Phenotype (%) [4]: 52%
- Population Mitotic Cells (%) [4]: 53%
- Population Normal (%) [4]: 88%
- Population Pyknosed Nuclei (%) [4]: 18%
- Population Tubulin-Different-Phenotype (%) [4]: 98%
- Total Cell Count [4]: 111
- Population Apoptotic (%) [5]: 25%
- Population Fragmented Nuclei (%) [5]: 6%
- Population Healthy Nuclei (%) [5]: 84%
- Population Hoechst High Intensity Objects (%) [5]: 2%
- Population Membrane Permeable-Phenotype (%) [5]: 12%
- Population Mitochondria Different-Phenotype (%) [5]: 28%
- Population Mitotic Cells (%) [5]: 75%
- Population Normal (%) [5]: 97%
- Population Pyknosed Nuclei (%) [5]: 9%
- Population Tubulin-Different-Phenotype (%) [5]: 13%
- Total Cell Count [5]: 218
- Population Apoptotic (%) [6]: 44%
- Population Fragmented Nuclei (%) [6]: 13%
- Population Healthy Nuclei (%) [6]: 79%
- Population Hoechst High Intensity Objects (%) [6]: 13%
- Population Membrane Permeable-Phenotype (%) [6]: 14%
- Population Mitochondria Different-Phenotype (%) [6]: 26%
- Population Mitotic Cells (%) [6]: 55%
- Population Normal (%) [6]: 86%
- Population Pyknosed Nuclei (%) [6]: 7%
- Population Tubulin-Different-Phenotype (%) [6]: 35%
- Total Cell Count [6]: 126
- Population Apoptotic (%) [7]: 75%
- Population Fragmented Nuclei (%) [7]: 17%
- Population Healthy Nuclei (%) [7]: 50%
- Population Hoechst High Intensity Objects (%) [7]: 18%
- Population Membrane Permeable-Phenotype (%) [7]: 33%
- Population Mitochondria Different-Phenotype (%) [7]: 91%
- Population Mitotic Cells (%) [7]: 24%
- Population Normal (%) [7]: 81%
- Population Pyknosed Nuclei (%) [7]: 31%
- Population Tubulin-Different-Phenotype (%) [7]: 94%
- Total Cell Count [7]: 227
- Population Apoptotic (%) [8]: 64%
- Population Fragmented Nuclei (%) [8]: 15%
- Population Healthy Nuclei (%) [8]: 59%
- Population Hoechst High Intensity Objects (%) [8]: 17%
- Population Membrane Permeable-Phenotype (%) [8]: 30%
- Population Mitochondria Different-Phenotype (%) [8]: 87%
- Population Mitotic Cells (%) [8]: 35%
- Population Normal (%) [8]: 82%
- Population Pyknosed Nuclei (%) [8]: 25%
- Population Tubulin-Different-Phenotype (%) [8]: 97%
- Total Cell Count [8]: 141
